Results on 167 variants are retold here after the RNAGym collection of RNA variant scans (doi:10.1126/science.aae0568).

The labels stand for the following.
B1: tRNA (parent)
chain: GUUCCGUUGGCGUAAUGGUAACGCGUCUCCCUCCUAAGGAGAAGACUGCGGGUUCGAGUCCCGUACGGAACG

Variants at the floor of the assay were thinned out. Some results are limits rather than exact numbers.

The series covers variants of B1. Briefly: yeast fitness relative to wild type (ratio to wild type); higher = fitter; tRNA-Arg(CCU), competitive growth, 37 C, YPD. In short, it runs like this: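 Start and end populations of a pooled competition were compared by 100-nucleotide paired-end sequencing of gene amplicons. The Saccharomyces cerevisiae strains carried tRNA-Arg(CCU) gene variants at the native genomic locus, synthesised with a 3% per-site mutation rate at 69 sites, and competed in YPD at 37°C for 24 hours in six parallel replicates. Darwinian fitness relative to wild type was based on the change in genotype frequencies. Genotypes required ≥ 100 starting reads, and estimates < 0.5 were set to 0.5.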
As for C22A U53C, the yeast fitness worked out at 0.764. On to C22U C24A A42G, for which the yeast fitness was no more than 0.5. The value for C22G C49G G68C was 0.529. For G23A C30U U35C G48C U59A C66U the value was 0.526; for G23C U53A A65U, no more than 0.5. As to G23C A70U, the yeast fitness was determined as 0.717.

Regarding C22G C33G A36U, the yeast fitness was no more than 0.5. In the case of C24A A36U C55A C66U, the yeast fitness is no more than 0.5. For the variant G23C C29U G44A C62U, the yeast fitness was no more than 0.5. G23C U59C: the yeast fitness was found to be 0.583. Consider C22G U32C A43G G52A C61G, for which the yeast fitness was no more than 0.5. The value for C22G C31U C49U C61A was no more than 0.5.

Take C22U C29U G41A G48A C62A: the yeast fitness is 0.611. Regarding C22G C33G, the yeast fitness stood at 0.685.

For the variant C22U C29A, the yeast fitness was 0.543. Consider C22U G38C C46U C66G, for which the yeast fitness is no more than 0.5. In the case of C22U A40U A43U C46U C55U A65U, the yeast fitness was no more than 0.5.

Take C22U G23C G52C: the yeast fitness was no more than 0.5. With C22U C31A C34U A36C A45C C61U U64A, the yeast fitness is no more than 0.5. For the variant G23A A43C U59A, the yeast fitness is 0.639. Turning to C22G G52A, the yeast fitness was found to be 0.772. As to G23A U28C U59C C60G, the yeast fitness turned out to be 0.649.

As to C22A U26A, the yeast fitness was 0.949.

In the case of C24A A42C U47A G63C A69C, the yeast fitness was no more than 0.5. Turning to C22G G50C A57G, the yeast fitness was no more than 0.5.

Consider C22G C31G C62U G68C, for which the yeast fitness was no more than 0.5. On to C22U C49U, for which the yeast fitness came out at 0.816. As for C24A A36C G52C C66U, the yeast fitness worked out at 0.761.

On to C22U A57G C60A, for which the yeast fitness is no more than 0.5. The value for G23A C34A A43U U47C C62G C66A was 0.689; that for C22U G52A A57U was no more than 0.5; that for C22G C27U U35C G39C A42C G48A was no more than 0.5.

On to C22G C24A G38A G44C U59A, for which the yeast fitness is no more than 0.5. On to C22G C30U U54C, for which the yeast fitness was 0.554. C22A C33G A43C C49U U64C: the yeast fitness was no more than 0.5. Regarding G23A G25A C31U, the yeast fitness is 0.652. For the variant C22U G52A C55A A69C, the yeast fitness is no more than 0.5. For the variant G23A C29G A45U C62U, the yeast fitness was no more than 0.5. Turning to C22U U35C C55A C66U, the yeast fitness is no more than 0.5. For C22G C29A U53A C66U the value was no more than 0.5; for G23A C29G A45U C60G C61U, 0.557; for G23A C30U C33A A43G G48C A57G, no more than 0.5. For C24A A40C A69C, the yeast fitness was no more than 0.5. For the variant C22U C29U A40C, the yeast fitness is 0.667. C22G C27U C62A A65G: the yeast fitness is no more than 0.5. The value for C22U G48A A65U was 0.773; that for G23A C30U U35C was no more than 0.5; that for G23A C46U was 0.646. On to G23A C27U C60G G67A, for which the yeast fitness was 0.549. Regarding G23C C29G A43U, the yeast fitness is no more than 0.5. For C24A A40U C49U C62A C66A the value was no more than 0.5. For C22U A40G A43U C46G C49G C62U the value was 0.531. On to G23C C31A A36U, for which the yeast fitness is no more than 0.5. C22G A45U G48C C49G: the yeast fitness was no more than 0.5.

Take C22G C24G A45C G63C: the yeast fitness came out at 0.563. For C22G U54A U59A C61U, the yeast fitness is no more than 0.5.

Consider G23A A43U A65U, for which the yeast fitness was no more than 0.5. Take C22G C24G C55G: the yeast fitness is no more than 0.5. In the case of C22G U47A A70C, the yeast fitness is no more than 0.5.

Turning to G23A C30U C55G A57C C61A, the yeast fitness is no more than 0.5.

Consider C22U A69C, for which the yeast fitness amounted to 0.876.

Turning to C22U C24G C30G, the yeast fitness is no more than 0.5.

Turning to C22A G68A, the yeast fitness is 0.869. The value for C22A G68U was 0.825; that for C22A G68C was 0.822. For the variant G23C A37U C46G, the yeast fitness is no more than 0.5.

As to G23A G52A, the yeast fitness stood at 0.546. As for C22U C49G U53A, the yeast fitness stood at 0.558. For the variant G23A C30U U35C G67U A69C, the yeast fitness is no more than 0.5. Consider G23U G63C, for which the yeast fitness stood at 0.623. The value for C22A U35G was 0.631; that for C22U G23A U54G A57U was no more than 0.5.

Regarding C22G G48C G67C, the yeast fitness was no more than 0.5. With G23C A42C A43C, the yeast fitness was found to be 0.575. On to C22U U47A A70G, for which the yeast fitness turned out to be 0.536. For C22G C55U U59A A65C the value was no more than 0.5; for C22U C27G C31U G68A, no more than 0.5; for C22A C49U C55A, 0.656. Take C22G A40C: the yeast fitness amounted to 0.68.

As to G23A U47C C55U A69C, the yeast fitness was no more than 0.5. The value for C22G C31G C61U was 0.587. Take G23C U28G A42C G52C: the yeast fitness was no more than 0.5.

On to C22A G23A C33U A42U A69U, for which the yeast fitness was no more than 0.5. C22G C29A A45U: the yeast fitness came to 0.615. For C22G C31U U53A the value was no more than 0.5; for C22U A42G C55G A70U, 0.556; for C22A C49U G51C, no more than 0.5.

Regarding C22U C33G G58C, the yeast fitness stood at 0.525.

As for C22G G44C C55U, the yeast fitness is 0.564. C22G C31G C49U U54G: the yeast fitness was 0.568.

As to C22A U26A C29G C34G G50C U64C, the yeast fitness is no more than 0.5. Regarding C22U U59C, the yeast fitness came out at 0.778. Turning to C22U A40C A70U, the yeast fitness is 0.545. For the variant G23A C34U A43U G44C C60U, the yeast fitness was no more than 0.5. As to C22G C31U C61G, the yeast fitness stood at 0.614. Turning to C22U G52A C61U, the yeast fitness is no more than 0.5. The value for G23C C27G C61U was no more than 0.5; that for G23C U28C C29U A69C was no more than 0.5.

Take C22U C60U C61A: the yeast fitness was no more than 0.5. In the case of G23C C24A C30G A40U U47A G51C C66A A69U, the yeast fitness turned out to be 0.525.

On to G23C G39C, for which the yeast fitness was 0.53. For C22G C31G G67A the value was 0.615; for G23C C30G C46U A65G A70U, 0.63. With C22G C27G C29G C34A A43U, the yeast fitness is no more than 0.5. On to C22U U47G, for which the yeast fitness amounted to 0.611. C22U C27U U54G: the yeast fitness was no more than 0.5.

In the case of C22G G44C A70C, the yeast fitness amounted to 0.553. With C22U G25A G67C, the yeast fitness amounted to 0.535. In the case of C22G C34A A36U, the yeast fitness came to 0.656.

C22G C66U: the yeast fitness was 0.896.

As to G23A C62U A65C, the yeast fitness was 0.582. In the case of G23C C24U C46U U47C, the yeast fitness was 0.684. Turning to C22U C24G U47C C61A, the yeast fitness is no more than 0.5.

As for C22A U26A A36U G56C C60G, the yeast fitness is no more than 0.5. The value for C22U U28A C55G A57C was no more than 0.5; that for G23U A43U C55G was no more than 0.5; that for C22A U26A C66U was 0.582.

Regarding C22U C27U C33G G44C, the yeast fitness was no more than 0.5. With C22U C30A C34U G38C, the yeast fitness is no more than 0.5. For C22U A36C A45C C55G C62A G68A the value was no more than 0.5; for C22U C27G U28G U59C, no more than 0.5; for C22U A42U G51C C62U, no more than 0.5. C24A A43C A69U: the yeast fitness is no more than 0.5.

For G23C C33G A42U, the yeast fitness was determined as 0.556.

Turning to C22U C30A A40U A43U, the yeast fitness was no more than 0.5. For the variant G23C C33U, the yeast fitness worked out at 0.544.

For the variant C22G C29G G41C, the yeast fitness was no more than 0.5.

In the case of C22G G25A G41C A57U, the yeast fitness was no more than 0.5. For the variant C22G U47A G52A, the yeast fitness was no more than 0.5. As to C22A U32C A37C A65G, the yeast fitness was no more than 0.5. As for C22G U26A, the yeast fitness amounted to 1.08. The value for C22G U28C U47A was no more than 0.5. C22G U28A C31G G39A C55A G68C: the yeast fitness was no more than 0.5.

On to C22U U28C U54A A69U, for which the yeast fitness was no more than 0.5. As to C22U A40G, the yeast fitness came to 0.834. As for C22U C33G A42C C49G G58C C62G, the yeast fitness was no more than 0.5. Regarding C22U C46A G58C C66U, the yeast fitness is no more than 0.5. As to C22U C30G C49U, the yeast fitness is no more than 0.5. Regarding C22U G52A C60U, the yeast fitness was determined as 0.598. For C22G C60A the value was 0.679.

With C22G A45G C49U A70U, the yeast fitness was no more than 0.5. For C22A G23C C34U A36G A40U G67A the value was no more than 0.5. Take C22U A40U A43U: the yeast fitness is no more than 0.5. In the case of G23C C27G A45G G52A, the yeast fitness was 0.57. Take C22G C34A A36U A42C C46G: the yeast fitness is no more than 0.5.

Take C22U U28G A45G A65G: the yeast fitness was no more than 0.5.

For G23C U54C C66U, the yeast fitness was no more than 0.5. Consider C22U A57G A70U, for which the yeast fitness was found to be 0.591. For the variant C22U C24A A70U, the yeast fitness was no more than 0.5. Turning to C22U A70C, the yeast fitness is 0.859. For G23A A45U G56A, the yeast fitness worked out at 0.727. As for G23A A43C C66G, the yeast fitness is no more than 0.5. As for C22G G48C A69C, the yeast fitness was found to be 0.589.

For the variant G23C A45U A65C, the yeast fitness is no more than 0.5. For G23A C30A U64A the value was no more than 0.5; for C22G U35C, 0.8; for G23A C30G, 0.527.

In the case of G23C C30G G39C, the yeast fitness came out at 0.501.

Take C22U A36C A65G: the yeast fitness stood at 0.564. With C22G C29A G63A, the yeast fitness worked out at 0.553.

Regarding G23C C31U G48A C49U, the yeast fitness was no more than 0.5. C22A G63C A65C: the yeast fitness was no more than 0.5.

Regarding C22U C29A C55G A65U G67A, the yeast fitness came out at 0.578. C22G A36C U47A: the yeast fitness was 0.552. On to C22G C27G, for which the yeast fitness was found to be 0.597.

Consider G23A C29G A57G C66G, for which the yeast fitness was no more than 0.5. Consider C24A A42G G63A U64A, for which the yeast fitness was no more than 0.5.
